The sample as a whole holds a higher share of hits than the screen did.
HCT116 PTEN-null: PTEN-deleted cell growth suppression. HCT116 PTEN-null viability, CellTiter-Glo, 60 h; hits give low values. AID 827. viability, % at 10 µM. hit rate 1.2% among 140,000;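 active means viability at or below a set limit, 4 SD under the median of all tested compounds, cut at about 3.7% in these data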;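 further: PTEN knockout HCT116 line with beta catenin targeted HCT116 as companion control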
H69AR growth 86K: blocks growth of human H69AR lung tumor cells; H69AR lung tumor viability, ATP luminescence, 72 h; hits give low values; viability, % at 10 µM; hit rate 6% among 85,000;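 active means viability at or below 40%; inactive means viability above 40%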;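 further: multidrug resistant small cell line overexpressing MRP-1 efflux transporter; 100% = mean luminescence of untreated control wells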
Fibroblast inh: blocks proliferation of human lung fibroblasts; LL 47 human lung fibroblast viability, ATP luminescence; hits give low values; viability, % at 10 µM; hit rate 1.1% among 85,000; AID 719;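 active means viability at or below 50% in the single dose screen; inactive means viability above 50%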;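 further: compound exposure lasted 72 h before the ATP readout; 100% = median luminescence of untreated cell-only wells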
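Assay system: human lung fibroblast line LL 47, low passage. Input: 1,150 fibroblasts seeded per well. Times: overnight cell rest, 72 h compound treatment at 37 °C. Evaluation: % viability of median cell-only signal. Technique: luminescent ATP detection, CellTiter-Glo. Control set: cell-only wells, no compound.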
bCat KO growth: beta-catenin-lacking colon tumor cell growth suppression; HCT116 beta-catenin knockout viability, CellTiter-Glo, 60 h; hits give low values; viability, % at 10 µM; hit rate 1.5% among 140,000;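 active means viability at or under a set limit, the compound median less 4 SD, cut at about 6% in these data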;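 further: 0% = Hyamine 1622 control at 20 µM and 100% = untreated cell control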
HUVEC prolif 384: blocks proliferation of human endothelial cells; HUVEC proliferation, CellTiter-Glo luminescence, 72 h; hits give low values; hit rate 1.1% among 86,000; AID 648; viability, % at 10 µM (by protocol);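 active means viability at or below 30%; inactive means viability above 30%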;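 further: 100% = median luminescence of DMSO-only cell control wells on each plate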
* hit, by the source's call.

COc1cccc(/C=N\n2c(C)nnc2C)c1OC was read as HCT116 PTEN-null 94.8 and bCat KO growth 97.6.
Screening COc1ccc(N2CCN(c3ncnc4c3[nH]c3ccccc34)CC2)cc1 returned HCT116 PTEN-null 78.7, H69AR growth 86K 60.7, Fibroblast inh 84.0, bCat KO growth 78.8 and HUVEC prolif 384 80.7.
Cc1cc(C)cc(OCc2nc3ncc(Br)cc3[nH]2)c1 was read as H69AR growth 86K 10.7*, Fibroblast inh 14.1* and HUVEC prolif 384 37.9.
Screening O=C1C2=C(NC(=S)NC2c2ccc(Cl)cc2)NC(c2ccc(Cl)cc2)N1c1ccc(Cl)cc1 (stereo not drawn) returned HCT116 PTEN-null 22.4, H69AR growth 86K 0.1*, Fibroblast inh 97.8, bCat KO growth 13.2 and HUVEC prolif 384 7.6*.
CCOC(=O)C1CN(S(=O)(=O)c2cccc(C(F)(F)F)c2)c2cc(CC(=O)OC)ccc2O1 (stereo not drawn) was read as HCT116 PTEN-null 86.7 and bCat KO growth 93.1.
`Cc1ccc(S(=O)(=O)CCC(=O)Nc2nc3c(s2)CCCC3)cc1` gave HCT116 PTEN-null 26.4, H69AR growth 86K 24.2*, Fibroblast inh 51.3, bCat KO growth 15.8 and HUVEC prolif 384 78.7.
`CC1(C)SC(=S)N(NC(=O)Nc2cccc3ccccc23)C1N(O)C(=O)Nc1ccccc1` (stereo not drawn) gave HCT116 PTEN-null 59.0 and bCat KO growth 58.7.
`COc1cccc(C2=CC(c3ccccc3)n3nnnc3N2)c1` (stereo not drawn) gave HCT116 PTEN-null 5.9 and bCat KO growth 7.4.
For CCCC[n+]1ccn(C2=C([O-])c3ccccc3C(=O)/C2=N\S(=O)(=O)c2ccc(Br)cc2)c1 the results were HCT116 PTEN-null 48.5 and bCat KO growth 37.0.
Screening Nn1c(Cc2cccc3ccccc23)nnc1SCCOc1ccc(F)cc1 returned HCT116 PTEN-null 86.1 and bCat KO growth 86.3.
Cn1nc(-c2ccc(Cl)cc2)c2cc(C(=O)N3CCC(N4CCCCC4)CC3)sc21 was read as H69AR growth 86K 68.5, Fibroblast inh 88.8 and HUVEC prolif 384 74.0.
`N#CC1=C(N)c2ccccc2CC12CCCCC2` gave HCT116 PTEN-null 87.4, H69AR growth 86K 86.3, Fibroblast inh 93.0, bCat KO growth 90.8 and HUVEC prolif 384 78.6.
`CC(=O)OCCCNc1cc(Sc2ccc(C)cc2)c2nonc2c1[N+](=O)[O-]` gave HCT116 PTEN-null 3.8* and bCat KO growth 3.6*.
For COc1ccc(C)cc1S(=O)(=O)Nc1ccccc1 the results were HCT116 PTEN-null 109.9, H69AR growth 86K 100.0, Fibroblast inh 102.5, bCat KO growth 103.0 and HUVEC prolif 384 96.3.
For C=CCn1c(=O)[nH]c2cc(C(=O)N3CCN(c4ccc(C(C)=O)cc4)CC3)ccc2c1=O the results were HCT116 PTEN-null 83.6, H69AR growth 86K 81.6, Fibroblast inh 93.3, bCat KO growth 76.9 and HUVEC prolif 384 85.7.
Screening CCOc1cc(/C=N/NC(=O)Cn2nc([N+](=O)[O-])cc2C)cc(Br)c1OCc1ccccc1C returned HCT116 PTEN-null 2.1*, H69AR growth 86K 0.6*, Fibroblast inh 5.9*, bCat KO growth 1.5* and HUVEC prolif 384 3.6*.
`CCOC(=O)N1CCC(NC(=O)c2cc(C(=O)NCC(OC)OC)ccc2CO)CC1` gave HCT116 PTEN-null 97.9, H69AR growth 86K 104.3, Fibroblast inh 105.7, bCat KO growth 98.4 and HUVEC prolif 384 97.1.
`Cc1c(C(=O)OCC(=O)NCc2ccc3c(c2)OCO3)cccc1[N+](=O)[O-]` gave HCT116 PTEN-null 88.6 and bCat KO growth 83.6.
`CCCCOc1ccc(-c2nc(=S)[nH][nH]2)cc1` gave HCT116 PTEN-null 103.8, H69AR growth 86K 19.1*, Fibroblast inh 106.2, bCat KO growth 101.1 and HUVEC prolif 384 80.1.
O=C(Nc1ccc(F)cc1)c1nc[nH]c1C(=O)Nc1ccccc1[N+](=O)[O-] was read as HCT116 PTEN-null 1.6* and bCat KO growth 2.8*.
O=c1[nH]c2ccc(Br)cc2c(-c2ccccc2)c1N1CCOCC1 was read as HCT116 PTEN-null 80.7, H69AR growth 86K 67.9, Fibroblast inh 82.1, bCat KO growth 81.0 and HUVEC prolif 384 89.6.
Screening COc1ccc(-c2nc3ccccc3c(=O)n2NC(=O)c2cccnc2Cl)cc1OC returned HCT116 PTEN-null 100.2 and bCat KO growth 94.6.
Screening CCOC(=O)N1CCN(C(=O)c2ccccc2CCc2ccccc2)CC1 returned HCT116 PTEN-null 94.1, H69AR growth 86K 72.1, Fibroblast inh 101.1, bCat KO growth 79.0 and HUVEC prolif 384 95.8.
Cc1ccc2nc(NNC(=O)c3ccc(S(=O)(=O)N4CCc5ccccc5C4)cc3)sc2c1 was read as HCT116 PTEN-null 6.4 and bCat KO growth 3.8*.

Screening data: PubChem BioAssay, SRMLSC
